Measurements published in ChEMBL document CHEMBL3351384, “Synthesis of pyrazoline-thiazolidinone hybrids with trypanocidal activity” (Eur J Med Chem, 2014).
Converted amounts (≈) assume the structure as drawn.

Experiments:
[1] = test system: Trypanosoma brucei gambiense; assay: Anti-trypanosomal activity against Trypanosoma brucei gambiense Feo bloodstream forms assessed as inhibition of parasite growth rate at 50 ug/mL after 72 hrs by resazurin assay; type: functional; conditions: read-out: GI
Outline: (§1)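 Fixed-concentration screen of bloodstream-form Feo parasites, 10⁴ cells per well, cultured in HMI9 with 10% FCS at 37 °C, 5% CO2. Most compounds tested at 50, 10 and 1; some at 100, 20 and 2. Growth measured by resazurin fluorescence at 530 nm. Percent inhibition calculated against untreated wells.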

[2] = test system: Trypanosoma brucei gambiense; assay: Anti-trypanosomal activity against Trypanosoma brucei gambiense Feo bloodstream forms assessed as inhibition of parasite growth rate at 10 ug/mL after 72 hrs by resazurin assay; type: functional; conditions: read-out: GI; outline: as §1
[3] = test system: Trypanosoma brucei gambiense; assay: Anti-trypanosomal activity against Trypanosoma brucei gambiense Feo bloodstream forms assessed as inhibition of parasite growth rate at 1 ug/mL after 72 hrs by resazurin assay; type: functional; conditions: read-out: GI; outline: as §1
[4] = test system: Trypanosoma brucei gambiense; assay: Anti-trypanosomal activity against Trypanosoma brucei gambiense Feo bloodstream forms assessed as inhibition of parasite growth rate after 72 hrs by resazurin assay; type: functional, organism-based
Outline: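 Bloodstream-form Feo parasites in HMI9 with 10% FCS, 37 °C, 5% CO2. Log-phase cells harvested at 3000 × g and used at once. 10⁴ cells per well, with or without inhibitor (stocks in DMSO). Resazurin added and fluorescence read at 530 nm. Inhibition taken against drug-free wells. IC50 from dose–response curves ranging down to 10 ng/ml. Mean ± SD of three independent experiments.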

Trypanosoma cruzi = assay: Anti-trypanosomal activity against Trypanosoma cruzi Y; type: functional, organism-based
[5] = test system: Trypanosoma brucei rhodesiense; assay: Anti-trypanosomal activity against Trypanosoma brucei rhodesiense; type: functional, organism-based
[6] = test system: Trypanosoma brucei brucei; assay: Anti-trypanosomal activity against Trypanosoma brucei brucei; type: functional, organism-based
[7] = test system: Trypanosoma brucei gambiense; assay: Anti-trypanosomal activity against Trypanosoma brucei gambiense Feo bloodstream forms assessed as inhibition of parasite growth rate at 100 ug/mL after 72 hrs by resazurin assay; type: functional; conditions: read-out: GI; outline: as §1
[8] = test system: Trypanosoma brucei gambiense; assay: Anti-trypanosomal activity against Trypanosoma brucei gambiense Feo bloodstream forms assessed as inhibition of parasite growth rate at 20 ug/mL after 72 hrs by resazurin assay; type: functional; conditions: read-out: GI; outline: as §1
[9] = test system: Trypanosoma brucei gambiense; assay: Anti-trypanosomal activity against Trypanosoma brucei gambiense Feo bloodstream forms assessed as inhibition of parasite growth rate at 2 ug/mL after 72 hrs by resazurin assay; type: functional; conditions: read-out: GI; outline: as §1
[10] = Cytotoxicity against rat L6 cells after 5 days by resazurin assay; type: cell-based
Outline: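 Rat myoblast L-6 cells in RPMI with 25 mM HEPES pH 7.3 and 10% fetal calf serum, 37 °C, 5% CO2. Compounds from DMSO stocks, final DMSO below 1%. Controls received DMSO only. Viability by resazurin conversion, fluorescence at 530 nm excitation and 590 nm emission after a further 4 h. CC50 is the mean ± SD of three independent experiments.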

[11] = Selectivity index, ratio of CC50 for rat L6 cells to IC50 for Trypanosoma brucei gambiense Feo; type: functional
Outline: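 Computed as CC50 (L-6 cells, resazurin) divided by IC50 (T. b. gambiense Feo bloodstream forms, resazurin). Both values are means of three independent experiments.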

[12] = test system: Trypanosoma brucei gambiense; assay: Potency index, ratio of IC50 for nifurtimox to IC50 for test compound against Trypanosoma brucei gambiense Feo bloodstream forms assessed as inhibition of parasite growth rate after 72 hrs by resazurin assay; type: functional

| SMILES | inhibition of growth at 50 µg/mL [1] | inhibition of growth at 10 µg/mL [2] | inhibition of growth at 1 µg/mL [3] | IC50 [4] | also measured |
| --- | --- | --- | --- | --- | --- |
| O=C1NC(=S)/C(=C/N2N=C(c3ccccc3)CC2c2ccccc2O)S1 (configuration not stated) | 85.8% | 93.3% | 61% | 3.5 µM | – |
| CCC1SC(N/N=C/CSc2ccccc2)=NC1=O (configuration not stated) | – | – | – | – | IC50 (Trypanosoma cruzi): 0.3 µM |
| CC1=NN(C2=NC(=O)CS2)C(c2ccccc2)C1 (configuration not stated) | – | – | – | – | IC50 [5]: 12 µg/mL (≈ 46.3 µM) |
| COc1ccc(C2CC(c3ccccc3)=NN2C2=NC(=O)S/C2=C\c2ccc([N+](=O)[O-])cc2)cc1 (configuration not stated) | – | – | – | – | IC50 [6]: 3.01 µg/mL (≈ 6.21 µM) |
| COc1ccc(C2CC(c3ccccc3)=NN2/C=C2\SC(=S)NC2=O)cc1 (configuration not stated) | 91.5% | 92.3% | 21.9% | 14.7 µM | – |
| CN(C)c1ccc(C2CC(c3ccccc3)=NN2/C=C2\SC(=S)NC2=O)cc1 (configuration not stated) | 74% | 76.2% | 30.2% | 10.5 µM | – |
| O=C1NC(=S)S/C1=C\N1N=C(c2ccc3ccccc3c2)CC1c1ccc(F)cc1 (configuration not stated) | 85.4% | 85% | 19.9% | 13.2 µM | – |
| CN1C(=O)/C(=C/N2N=C(c3ccccc3)CC2c2ccc(Cl)cc2)SC1=S (configuration not stated) | – | – | – | – | inhibition of growth at 100 µg/mL [7]: 56%; inhibition of growth at 20 µg/mL [8]: 42%; inhibition of growth at 2 µg/mL [9]: 8.2% |
| CN1C(=O)/C(=C/N2N=C(c3ccc4ccccc4c3)CC2c2ccc(Cl)cc2)SC1=S (configuration not stated) | 97% | 97.2% | 97.1% | > 1 µM | CC50 at 120 h [10]: 154 µM |
| COc1ccc(C2CC(c3ccc4ccccc4c3)=NN2/C=C2\SC(=S)N(C)C2=O)cc1 (configuration not stated) | 97.1% | 97.2% | 97.2% | 0.6 µM | CC50 at 120 h [10]: 175 µM; Ratio CC50/IC50 [11]: 292; Ratio IC50 [12]: 6 |
| COc1ccc(C2CC(c3ccccc3)=NN2/C=C2\SC(=S)N(Cc3ccco3)C2=O)cc1 (configuration not stated) | 46.6% | 67.3% | 37.9% | – | – |
| COc1ccc(C2=NN(/C=C3\SC(=S)N(Cc4ccco4)C3=O)C(c3ccc(OC)cc3)C2)cc1 (configuration not stated) | 12.8% | 48.2% | 38.7% | > 98.9 µM | – |
| COc1ccc(C2CC(c3ccc4ccccc4c3)=NN2/C=C2\SC(=S)N(Cc3ccco3)C2=O)cc1 (configuration not stated) | 54.6% | 32.1% | 19.4% | – | – |
| O=C1/C(=C/N2N=C(c3ccc4ccccc4c3)CC2c2ccc(Cl)cc2)SC(=S)N1Cc1ccco1 (configuration not stated) | 59.6% | 45.3% | 29% | – | – |
| COc1ccc(C2CC(c3ccccc3)=NN2/C=C2\SC(=S)N(c3ccc(C)cc3)C2=O)cc1 (configuration not stated) | 17.8% | 69.2% | 52.5% | 1.5 µM | – |
| COc1ccc(C2=NN(/C=C3\SC(=S)N(c4ccc(C)cc4)C3=O)C(c3ccc(OC)cc3)C2)cc1 (configuration not stated) | 23.1% | 55.5% | 44.5% | – | – |

| SMILES | inhibition of growth at 50 µg/mL [1] | inhibition of growth at 10 µg/mL [2] | inhibition of growth at 1 µg/mL [3] | IC50 [4] | also measured |
| --- | --- | --- | --- | --- | --- |
| Cc1ccc(N2C(=O)/C(=C/N3N=C(c4ccccc4)CC3c3ccc(N(C)C)cc3)SC2=S)cc1 (configuration not stated) | 5.8% | 51.9% | 39.8% | > 20.1 µM | – |
| COc1ccc(C2=NN(/C=C3\SC(=S)N(c4ccc(C)cc4)C3=O)C(c3ccc(Cl)cc3)C2)cc1 (configuration not stated) | 40.2% | 70.4% | 62.8% | 2.5 µM | – |
| Cc1ccc(N2C(=O)/C(=C/N3N=C(c4ccc5ccccc5c4)CC3c3ccc(Cl)cc3)SC2=S)cc1 (configuration not stated) | 41.7% | 59.4% | 27.6% | 21.7 µM | – |
| CC(=O)Oc1cccc(N2C(=O)/C(=C/N3N=C(c4ccccc4)CC3c3ccccc3O)SC2=S)c1 (configuration not stated) | 90.9% | 93.8% | 83.1% | 1.1 µM | CC50 at 120 h [10]: 13.6 µM; Ratio CC50/IC50 [11]: 12.4 |
| COc1ccc(C2=NN(/C=C3\SC(=S)N(c4cccc(OC(C)=O)c4)C3=O)C(c3ccccc3O)C2)cc1 (configuration not stated) | 89.5% | 91.7% | 90.1% | 0.7 µM | CC50 at 120 h [10]: 40 µM; Ratio CC50/IC50 [11]: 57.1; Ratio IC50 [12]: 6 |
| COc1ccc(C2CC(c3ccccc3)=NN2/C=C2\SC(=S)N(c3cccc(OC(C)=O)c3)C2=O)cc1 (configuration not stated) | 97.2% | 97.5% | 79.3% | 10.8 µM | – |
| COc1ccc(C2CC(c3ccc4ccccc4c3)=NN2/C=C2\SC(=S)N(c3cccc(OC(C)=O)c3)C2=O)cc1 (configuration not stated) | 94.7% | 95.8% | 87.6% | 1.2 µM | CC50 at 120 h [10]: > 172 µM; Ratio CC50/IC50 [11]: >143.8 |
| CC(=O)Oc1cccc(N2C(=O)/C(=C/N3N=C(c4ccccc4)CC3c3ccc(N(C)C)cc3)SC2=S)c1 (configuration not stated) | 81.6% | 84.9% | 53.1% | 1.2 µM | CC50 at 120 h [10]: > 184 µM; Ratio CC50/IC50 [11]: >153.6 |
| CC(=O)Oc1cccc(N2C(=O)/C(=C/N3N=C(c4ccccc4)CC3c3ccc(Cl)cc3)SC2=S)c1 (configuration not stated) | 90.3% | 91.4% | 42.1% | 1.9 µM | – |
| CC(=O)Oc1cccc(N2C(=O)/C(=C/N3N=C(c4ccc5ccccc5c4)CC3c3ccc(Cl)cc3)SC2=S)c1 (configuration not stated) | 90.6% | 89.9% | 66.7% | 16.5 µM | – |
| COc1ccc(C2CC(c3ccc4ccccc4c3)=NN2/C=C2\SC(=O)NC2=S)cc1 (configuration not stated) | 87.2% | 74.7% | 19.7% | 18.6 µM | – |
| COc1ccc(C2CC(c3ccccc3)=NN2C(=O)CN/C=C2\SC(=S)N(C)C2=O)cc1 (configuration not stated) | 96.1% | 96.5% | 62.3% | 4.6 µM | – |
| CN1C(=O)/C(=C/NCC(=O)N2N=C(c3ccc4ccccc4c3)CC2c2ccc(Cl)cc2)SC1=S (configuration not stated) | 93.5% | 86.9% | 52% | 2.1 µM | – |
| CN1C(=O)/C(=C/NCC(=O)N2N=C(c3ccc4ccccc4c3)CC2c2ccc(F)cc2)SC1=S (configuration not stated) | 95.6% | 94.8% | 46.6% | 1.5 µM | – |
| CC1CS(=O)(=O)CCN1/N=C/c1ccc([N+](=O)[O-])o1 (configuration not stated) [NIFURTIMOX] | – | – | – | 4.4 µM | CC50 at 120 h [10]: 78.2 µM; Ratio CC50/IC50 [11]: 17.8 |
